In ChEMBL document CHEMBL4825737, “Design, synthesis, and biological evaluation of novel 6-(pyridin-3-yl) quinazolin-4(3H)-one derivatives as potential anticancer agents via PI3K inhibition” (Bioorg Med Chem, 2021):
Calls of active or inactive are those of the source. The rule behind the calls is not given here.

Columns and labels:
[1] = test system: HCC827; assay: Antiproliferative activity against human HCC827 cells assessed as reduction in cell viability measured after 72 hrs by flow cytometry analysis; type: functional, cell-based; details: HCC827, 72 h
How it was run: (§1)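 Cells in RPMI 1640 with 10% FBS and penicillin/streptomycin/amphotericin B, seeded at 2.5–3 × 10⁴ per well. Grown adherent in fresh medium for 24 h, then exposed to a range of compound concentrations for 72 h. Living cell numbers counted by flow cytometry; IC50 calculated. Mean ± SD from three experiments.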

[2] = Antiproliferative activity against human LM3 cells assessed as reduction in cell viability measured after 72 hrs by flow cytometry analysis; type: functional, cell-based; details: GILM3, 72 h; how it was run: as §1
[3] = test system: SH-SY5Y; assay: Antiproliferative activity against human SH-SY5Y assessed as reduction in cell viability measured after 72 hrs by flow cytometry analysis; type: functional, cell-based; how it was run: as §1
[4] = test system: HEL; assay: Antiproliferative activity against human HEL cells assessed as reduction in cell viability measured after 72 hrs by flow cytometry analysis; type: functional, cell-based; how it was run: as §1
[5] = test system: L02; assay: Antiproliferative activity against human HL7702 cells assessed as reduction in cell viability measured after 72 hrs by flow cytometry analysis; type: functional, cell-based; details: L02, 72 h; how it was run: as §1
[6] = Inhibition of PI3K in human HCC827 cells assessed as decrease in phosphorylation incubated for 24 hrs by cell PI3 kinase activity photometric assay; type: cell-based; details: HCC827, 24 h
How it was run: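 Human NSCLC HCC827 cells grown in RPMI 1640 with 10% FBS and antibiotics-antimycotics, exposed to a range of concentrations for 24 h. Cells washed with Reagent A, lysed with Reagent B, protein measured by Bradford, then 100 μg lysate protein per group used in a cell PI3K assay kit for kinase activity. IC50 given as mean ± SD of three separate experiments.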

[7] = test system: HCC827; assay: Induction of apoptosis in human HCC827 cells assessed as early apoptotic cells at 1 uM incubated for 48 hrs by annexin V-FITC and propidium iodide staining based flow cytometry analysis (reference value: 2.69%); type: functional
[8] = test system: HCC827; assay: Induction of apoptosis in human HCC827 cells assessed as viable cells at 1 uM incubated for 48 hrs by annexin V-FITC and propidium iodide staining based flow cytometry analysis (reference value: 94.16%); type: functional; details: read-out: Activity
[9] = test system: HCC827; assay: Inhibition of PI3K signalling in human HCC827 cells assessed as decrease in phosphorylation of Akt at Ser473 at 1 to 4 uM incubated for 24 hrs by Western blot analysis; type: cell-based; details: dose 1-4 µM
How it was run: (§2)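 HCC827 cells treated with different compound concentrations for 24 h. Phospho-protein levels measured by Western blot. Mean ± SD from three parallel experiments, compared with DMSO control.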

[10] = test system: HCC827; assay: Inhibition of PI3K signalling in human HCC827 cells assessed as decrease in phosphorylation of GSKbeta at Ser9 at 1 to 4 uM incubated for 24 hrs by Western blot analysis; type: cell-based; details: dose 1-4 µM; how it was run: as §2
[11] = test system: HCC827; assay: Inhibition of PI3K signalling in human HCC827 cells assessed as decrease in phosphorylation of mTOR at Ser2448 at 1 to 4 uM incubated for 24 hrs by Western blot analysis; type: cell-based; details: dose 1-4 µM; how it was run: as §2
[12] = test system: HCC827; assay: Induction of cell cycle arrest in human HCC827 cells assessed as accumulation at G2 phase incubated for 24 hrs by […]PI assay; type: functional, cell-based; details: dose 1-4 µM
How it was run: (§3)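 HCC827 cells held 12 h in medium without FBS, then treated for 24 h. Fixed overnight in 70% ethanol and stained with propidium iodide plus RNase for 30 min in the dark at room temperature. Cell cycle distribution read by flow cytometry.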

[13] = test system: HCC827; assay: Induction of cell cycle arrest in human HCC827 cells assessed as decrease in G1 phase incubated for 24 hrs by […]PI assay; type: functional, cell-based; details: dose 1-4 µM; how it was run: as §3
[14] = test system: HCC827; assay: Induction of apoptosis in human HCC827 cells assessed as reduction in CHK1 expression at 1 to 4 uM incubated for 24 hrs by Western blot analysis; type: functional, cell-based; details: dose 1-4 µM
How it was run: (§4)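 HCC827 cells treated with a range of compound concentrations for 24 h. Western blot for G2/M-associated proteins with GAPDH as loading control. Bands quantified by densitometry; mean ± SD, n = 3, compared with control.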

[15] = test system: HCC827; assay: Induction of apoptosis in human HCC827 cells assessed as reduction in p-CHK1 expression at 1 to 4 uM incubated for 24 hrs by Western blot analysis; type: functional, cell-based; details: dose 1-4 µM; how it was run: as §4
[16] = test system: HCC827; assay: Induction of apoptosis in human HCC827 cells assessed as reduction in c-Myc expression at 1 to 4 uM incubated for 24 hrs by Western blot analysis; type: functional, cell-based; details: dose 1-4 µM; how it was run: as §4
[17] = test system: HCC827; assay: Induction of apoptosis in human HCC827 cells assessed as reduction in Cyclin-B1 expression at 1 to 4 uM incubated for 24 hrs by Western blot analysis; type: functional, cell-based; details: dose 1-4 µM; how it was run: as §4
[18] = test system: HCC827; assay: Induction of apoptosis in human HCC827 cells assessed as upregulation of cleaved-PRAP by Western blot analysis; type: functional, cell-based
How it was run: (§5)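 HCC827 cells treated with a range of compound concentrations. Western blot for mitochondrial apoptosis proteins with GAPDH as loading control. Bands quantified by densitometry; mean ± SD, n = 3, compared with vehicle control.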

[19] = test system: HCC827; assay: Induction of apoptosis in human HCC827 cells assessed as upregulation of cleaved-caspase 9 by Western blot analysis; type: functional, cell-based; how it was run: as §5
[20] = test system: HCC827; assay: Induction of apoptosis in human HCC827 cells assessed as upregulation of Bax by Western blot analysis; type: functional, cell-based; how it was run: as §5
[21] = test system: HCC827; assay: Induction of apoptosis in human HCC827 cells assessed as downregulation of Bcl-2 by Western blot analysis; type: functional, cell-based; how it was run: as §5
[22] = test system: HCC827; assay: Induction of apoptosis in human HCC827 cells assessed as late apoptotic cells at 1 uM incubated for 48 hrs by annexin V-FITC and propidium iodide staining based flow cytometry analysis (reference value: 0.56%); type: functional
[23] = test system: HCC827; assay: Induction of apoptosis in human HCC827 cells assessed as necrotic cells at 1 uM incubated for 48 hrs by annexin V-FITC and propidium iodide staining based flow cytometry analysis (reference value: 2.57%); type: functional
[24] = test system: HCC827; assay: Induction of apoptosis in human HCC827 cells assessed as viable cells at 2 uM incubated for 48 hrs by annexin V-FITC and propidium iodide staining based flow cytometry analysis (reference value: 94.16%); type: functional; details: read-out: Activity
[25] = test system: HCC827; assay: Induction of apoptosis in human HCC827 cells assessed as early apoptotic cells at 2 uM incubated for 48 hrs by annexin V-FITC and propidium iodide staining based flow cytometry analysis (reference value: 2.69%); type: functional
[26] = test system: HCC827; assay: Induction of apoptosis in human HCC827 cells assessed as late apoptotic cells at 2 uM incubated for 48 hrs by annexin V-FITC and propidium iodide staining based flow cytometry analysis (reference value: 0.56%); type: functional
[27] = test system: HCC827; assay: Induction of apoptosis in human HCC827 cells assessed as necrotic cells at 2 uM incubated for 48 hrs by annexin V-FITC and propidium iodide staining based flow cytometry analysis (reference value: 2.57%); type: functional
[28] = test system: HCC827; assay: Induction of apoptosis in human HCC827 cells assessed as viable cells at 4 uM incubated for 48 hrs by annexin V-FITC and propidium iodide staining based flow cytometry analysis (reference value: 94.16%); type: functional; details: read-out: Activity
[29] = test system: HCC827; assay: Induction of apoptosis in human HCC827 cells assessed as early apoptotic cells at 4 uM incubated for 48 hrs by annexin V-FITC and propidium iodide staining based flow cytometry analysis (reference value: 2.69%); type: functional
[30] = test system: HCC827; assay: Induction of apoptosis in human HCC827 cells assessed as late apoptotic cells at 4 uM incubated for 48 hrs by annexin V-FITC and propidium iodide staining based flow cytometry analysis (reference value: 0.56%); type: functional
[31] = test system: HCC827; assay: Induction of apoptosis in human HCC827 cells assessed as necrotic cells at 4 uM incubated for 48 hrs by annexin V-FITC and propidium iodide staining based flow cytometry analysis (reference value: 2.57%); type: functional

CC(C)(C)C(=O)Nc1ccc(-c2ccc3ncn(Cc4ccc5c(c4)OCO5)c(=O)c3c2)cn1
IC50 [1]: > 40 µM | IC50 [2]: > 40 µM | IC50 [3]: > 40 µM | IC50 [4]: > 40 µM

CCCCC(=O)Nc1ccc(-c2ccc3ncn(Cc4ccccc4)c(=O)c3c2)cn1
IC50 [1]: > 40 µM | IC50 [2]: > 40 µM | IC50 [3]: > 40 µM | IC50 [4]: > 40 µM

Cn1c(=O)n(-c2ccc(C(C)(C)C#N)cc2)c2c3cc(-c4cnc5ccccc5c4)ccc3ncc21 [DACTOLISIB]
IC50 [1]: 0.53 µM | IC50 [2]: 1.31 µM | IC50 [3]: 0.79 µM | IC50 [4]: 0.29 µM

CCCCC(=O)Nc1ccc(-c2ccc3ncn(Cc4ccc(C)cc4)c(=O)c3c2)cn1
IC50 [1]: 32.2 µM | IC50 [2]: > 40 µM | IC50 [3]: 35.4 µM | IC50 [4]: 18.8 µM

CCC(=O)Nc1ccc(-c2ccc3ncn(CCN4CCOCC4)c(=O)c3c2)cn1
IC50 [1]: > 40 µM | IC50 [2]: > 40 µM | IC50 [3]: > 40 µM | IC50 [4]: > 40 µM

CCCCn1cnc2ccc(-c3ccc(NC(=O)CC)nc3)cc2c1=O
IC50 [5]: 10.9 µM | IC50 [1]: 1.2 µM | IC50 [2]: 2.49 µM | IC50 [3]: 3.72 µM | IC50 [4]: 2.83 µM

CCCCC(=O)Nc1ccc(-c2ccc3ncn(Cc4ccc5c(c4)OCO5)c(=O)c3c2)cn1
IC50 [1]: > 40 µM | IC50 [2]: > 40 µM | IC50 [3]: > 40 µM | IC50 [4]: > 40 µM

COCC(=O)Nc1ccc(-c2ccc3ncn(Cc4ccccc4)c(=O)c3c2)cn1
IC50 [1]: > 40 µM | IC50 [2]: > 40 µM | IC50 [3]: > 40 µM | IC50 [4]: > 40 µM

CCC(=O)Nc1ccc(-c2ccc3ncn(Cc4ccccc4)c(=O)c3c2)cn1
IC50 [1]: > 40 µM | IC50 [2]: > 40 µM | IC50 [3]: > 40 µM | IC50 [4]: > 40 µM

COC[C@H]1OC(=O)c2coc3c2[C@@]1(C)C1=C(C3=O)[C@@H]2CCC(=O)[C@@]2(C)C[C@H]1OC(C)=O [WORTMANNIN]
IC50 [6]: 0.018 µM

CCC(=O)Nc1ccc(-c2ccc3ncn(CC(=O)N4CCOCC4)c(=O)c3c2)cn1
IC50 [1]: > 40 µM | IC50 [2]: > 40 µM | IC50 [3]: > 40 µM | IC50 [4]: > 40 µM

CC(C)(C)C(=O)Nc1ccc(-c2ccc3ncn(Cc4ccccc4)c(=O)c3c2)cn1
IC50 [1]: > 40 µM | IC50 [2]: > 40 µM | IC50 [3]: > 40 µM | IC50 [4]: > 40 µM

CCCCC(=O)Nc1ccc(-c2ccc3ncn(CCN4CCOCC4)c(=O)c3c2)cn1
IC50 [1]: 29 µM | IC50 [2]: > 40 µM | IC50 [3]: > 40 µM | IC50 [4]: > 40 µM

O=C(c1ccccc1)N(C(=O)c1ccccc1)c1ccc(-c2ccc3ncn(Cc4ccccc4)c(=O)c3c2)cn1
IC50 [5]: 8.66 µM | IC50 [1]: 1.12 µM | IC50 [2]: 2.65 µM | IC50 [3]: 2.13 µM | IC50 [4]: 2.01 µM | IC50 [6]: 0.072 µM | Activity [7]: 11.77% | viability at 1 µM [8]: 68.2% | inhibition [9]: Active | inhibition [10]: Active | inhibition [11]: Active | Activity [12]: Dose-Dependent Effect | Activity [13]: Dose-Dependent Effect | Activity [14]: Active | Activity [15]: Active | Activity [16]: Active | Activity [17]: Active | Activity [18]: Dose-Dependent Effect | Activity [19]: Dose-Dependent Effect | Activity [20]: Dose-Dependent Effect | Activity [21]: Active | Activity [22]: 13.57% | Activity [23]: 6.47% | viability at 2 µM [24]: 58.5% | Activity [25]: 19.16% | Activity [26]: 15.63% | Activity [27]: 6.66% | viability at 4 µM [28]: 54.8% | Activity [29]: 27.87% | Activity [30]: 11.28% | Activity [31]: 6.05%

CCC(=O)Nc1ccc(-c2ccc3ncn(Cc4ccc(C)cc4)c(=O)c3c2)cn1
IC50 [1]: > 40 µM | IC50 [2]: > 40 µM | IC50 [3]: > 40 µM | IC50 [4]: > 40 µM

Cc1ccc(Cn2cnc3ccc(-c4ccc(N(C(=O)c5ccccc5)C(=O)c5ccccc5)nc4)cc3c2=O)cc1
IC50 [1]: 29.2 µM | IC50 [2]: > 40 µM | IC50 [3]: > 40 µM | IC50 [4]: > 40 µM

CCC(=O)Nc1ccc(-c2ccc3ncn(Cc4ccc5c(c4)OCO5)c(=O)c3c2)cn1
IC50 [1]: > 40 µM | IC50 [2]: > 40 µM | IC50 [3]: > 40 µM | IC50 [4]: > 40 µM
